Test results as given in publication PMC2669732 (Journal of Medicinal Chemistry, 2009).
Where two headings read alike, the source gives them in different places.

How the values were obtained:
EcIspF = biological target: T1, EcIspF (Escherichia coli, UniProt P62617); assay: SPR binding assay with immobilized EcIspF; details: for fold weaker binding than CMP: SPR KD comparison; for ΔG: ΔG = −RT ln Kd
T1 sequence (P62617 1-159): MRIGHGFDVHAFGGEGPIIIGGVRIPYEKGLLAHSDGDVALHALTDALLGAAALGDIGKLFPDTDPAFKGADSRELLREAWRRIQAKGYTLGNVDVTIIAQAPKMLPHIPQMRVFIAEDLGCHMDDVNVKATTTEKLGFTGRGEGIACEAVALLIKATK
How it was run: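 E. coli IspF expressed in BL21(DE3), >95% pure, amine-coupled to CM5 chip (diluted to ~100 μg/mL final in 10 mM acetate pH 5.5) to 4500–5500 RU. Ligand series 0.1 μM–10 mM run at 10 °C, 30 μL/min, in 50 mM sodium phosphate pH 7, 2 mM MgCl2, 0.005% P20. Each injection in triplicate with 40 min buffer regeneration. Blank-subtracted steady-state RU fit to 1:1 Langmuir model.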

E. coli LpxC = details: cited from earlier work
LpxC = details: cited from earlier work
[1] = Δg = ΔG/N, N = number of non-hydrogen atoms, Table 5

Compound | ΔG (EcIspF) [kcal/mol] | ligand efficiency (Δg) (EcIspF; [1]) [kJ·mol^−1/non-H atom] | ligand efficiency (Δg) (EcIspF) [kJ·mol^−1/non-H atom] | also measured
Nc1ccn([C@H]2O[C@@H](CO)[C@H]3OP(=O)(O)O[C@H]32)c(=O)n1 (mixture of isomers) [Compound 6] |  |  |  | fold weaker binding than CMP (EcIspF): about 20 fold
Nc1ccn(CC(CO)OCP(=O)(O)O)c(=O)n1.O.O (stereo in doubt) [CDV, [(2R)-1-(4-amino-2-oxo-pyrimidin-1-yl)-3-hydroxy-propan-2-yl] oxymethylphosphonic acid] | -1.81 | −0.42 |  | 
O=C(O)C1COC(c2ccccc2)=N1 (stereo not shown) [4,5 dihydro-2-phenyloxazole-4-carboxylic acid] |  |  |  | IC50 (E. coli LpxC): > 400 µM
N[C@@H](Cc1c[nH]c2ccccc12)C(=O)NO [Compound 13, 2-amino-N-hydroxy-3-(1H-indol-3-yl)-propionimidic acid] |  | −2.04 | −2.04 | 
CC(=O)N[C@H]1[C@@H](OP(=O)(O)OP(=O)(O)OC[C@H]2O[C@@H](n3ccc(=O)[nH]c3=O)[C@H](O)[C@@H]2O)O[C@H](CO)[C@@H](O)[C@@H]1O [UDP-GlcNAc] |  |  |  | Km (LpxC; substrate of LpxC): > 20000 µM
UDP-3-acyl-GlcNAc |  |  |  | Km (LpxC; natural substrate of LpxC): 2.1 µM

Now from value to compound, other results behind:

ΔG (EcIspF) [kcal/mol] | ligand efficiency (Δg) (EcIspF; [1]) [kJ·mol^−1/non-H atom] | ligand efficiency (Δg) (EcIspF) [kJ·mol^−1/non-H atom] | Compound | also measured
-2.23 | −0.44 |  | Nc1ccn([C@@H]2O[C@H](COP(=O)(O)O)[C@@H](O)[C@@H]2O)c(=O)n1 [AraCMP] | fold weaker binding than CMP (EcIspF): 20 fold
-3.941 | −0.79 | −0.79 | Nc1ccn([C@@H]2O[C@H](COP(=O)(O)O)[C@@H](O)[C@H]2O)c(=O)n1 [CMP] | 
-3.929 | −0.82 |  | Nc1ccn([C@@H]2O[C@@H]3COP(=O)(O)O[C@H]3[C@H]2O)c(=O)n1 [Compound 7] | 
-3.489 | −0.81 | −0.81 | Nc1nc(=O)n([C@@H]2O[C@H](CO)[C@@H](O)[C@H]2O)cc1F [FLUC] | 
